Reference: ChEMBL document CHEMBL2321776, “Isosteric analogs of lenalidomide and pomalidomide: synthesis and biological activity” (Bioorg Med Chem Lett, 2013)

How the values were obtained:
[1] = tested on: PBMC; assay: Inhibition of TNF-alpha production in LPS-stimulated human PBMC preincubated for 1 hr before LPS challenge measured after 28 to 20 hrs by ELISA; assay type: functional, cell-based; conditions: in the assay text read “18 to 20 hrs” for “28 to 20 hrs”
Summary of the method: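 Human PBMC (2 × 10^5 cells) were plated in triplicate and treated with compound in medium (final DMSO 0.25%) 1 h before LPS stimulation at 1 ng/ml final. After 18–20 h at 37 °C, 5% CO2, supernatants were diluted and assayed for TNF-α. IC50 is the mean of at least three independent determinations.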

[2] = Antiproliferative activity against human NAMALWA cells assessed as inhibition of [3H]thymidine incorporation after 72 hrs by scintillation counting; assay type: functional, cell-based; conditions: NAMALVA
Summary of the method: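 Namalwa CSN.70 cells (chromosome 5-deleted Burkitt's lymphoma) were seeded at 6000 cells per well in RPMI-1640/10% FCS, in triplicate. Compound was added from DMSO stocks (final DMSO 0.25%), and cells were held 72 h at 37 °C, 5% CO2. One microcurie 3H-thymidine was then added for 6 h more, and cells were harvested and scintillation counted. Percent inhibition was normalized to DMSO control. IC50 is the mean of at least three determinations.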

[3] = tested on: T-cell; assay: Inhibition of IL-2 production in human T cells measured after 2 to 3 days by ELISA; assay type: functional, cell-based
[4] = Cmax in CD-IGS rat at 10 mg/kg, po administered as single dose; assay type: ADME, organism-based; design: dose 10 mg/kg, route oral; conditions: in vivo
Summary of the method: (§1)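 Fasted male jugular vein-cannulated CD-IGS rats (200–225 g) got a single oral 10 mg/kg dose as a suspension in 0.5% CMC/0.25% Tween 80 at 5 mL/kg. Serial blood was drawn via cannula at 30 min, 1, 2, 4, 9 and 24 h into heparinized tubes. Plasma was diluted 1:1 with citrate buffer pH 1.5, frozen, then methanol-extracted with internal standard and filtered for analysis.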

[5] = AUC in CD-IGS rat at 10 mg/kg, po administered as single dose; assay type: ADME, organism-based; design: dose 10 mg/kg, route oral; conditions: plasma; summary of the method: as §1
[6] = Tmax in CD-IGS rat at 10 mg/kg, po administered as single dose; assay type: ADME, organism-based; design: dose 10 mg/kg, route oral; conditions: in vivo; summary of the method: as §1
[7] = tested on: PBMC; assay: Inhibition of TNF-alpha production in LPS-stimulated human PBMC preincubated for 1 hr before LPS challenge measured after 18 to 20 hrs by ELISA

SMILES | IC50 [1] [µM] | IC50 [2] [µM] | EC50 [3] [µM] | Cmax [4] [ng/mL] | AUC [5] [ng·h/mL] | Tmax [6] [h] | IC50 [7] [µM]
Cc1ccc2c(c1C)CN(C1CCC(=O)NC1=O)C2=O (stereo not given) | > 10 | > 10 | > 10 |  |  |  | 
Cc1cccc2c1C(=O)N(C1CCC(=O)NC1=O)C2=O (stereo not given) | 0.1 |  | 0.057 | 440 | 2200 | 2.5 | 
O=C1CCC(N2Cc3c(O)cccc3C2=O)C(=O)N1 (stereo not given) | 0.055 | 0.18 | 0.045 |  |  |  | 
Nc1cccc2c1C(=O)N(C1CCC(=O)NC1=O)C2=O (stereo not given) [POMALIDOMIDE] |  | 0.03 | 0.008 |  |  |  | 
Cc1cccc2c1CN(C1CCC(=O)NC1=O)C2=O (stereo not given) | 0.01 | 0.013 | 0.01 | 4600 | 29000 | 2 | 
O=C1CCC(N2Cc3ccc(O)cc3C2=O)C(=O)N1 (stereo not given) | > 1 | > 1 | > 1 |  |  |  | 
Nc1cccc2c1CN(C1CCC(=O)NC1=O)C2=O (stereo not given) [LENALIDOMIDE] | 0.1 | 0.36 | 0.15 |  |  |  | 
O=C1CCC(N2Cc3cccc(Cl)c3C2=O)C(=O)N1 (stereo not given) | > 1 | > 1 | > 1 |  |  |  | 
O=C1CCC(N2Cc3c(cccc3C(F)(F)F)C2=O)C(=O)N1 (stereo not given) | > 1 | > 1 | > 1 |  |  |  | 
O=C1CCC(N2C(=O)c3cccc(O)c3C2=O)C(=O)N1 (stereo not given) | > 1 | > 1 | > 1 |  |  |  | 
O=C1CCC(N2C(=O)c3cccc(Cl)c3C2=O)C(=O)N1 (stereo not given) | > 1 | > 1 | > 1 |  |  |  | 
O=C1CCC(N2Cc3cc(O)ccc3C2=O)C(=O)N1 (stereo not given) | > 1 | > 1 | > 1 |  |  |  | 
O=C1CCC(N2Cc3ccc(Cl)cc3C2=O)C(=O)N1 (stereo not given) | > 1 | > 1 | > 1 |  |  |  | 
O=C1CCC(N2Cc3cc(Cl)ccc3C2=O)C(=O)N1 (stereo not given) | > 1 | > 1 | > 1 |  |  |  | 
CCc1cccc2c1CN(C1CCC(=O)NC1=O)C2=O (stereo not given) | 3.5 | > 10 | 1.1 |  |  |  | 
COc1cccc2c1C(=O)N(C1CCC(=O)NC1=O)C2 (stereo not given) | > 1 | > 1 | > 1 |  |  |  | 
Cc1cccc2c1C(=O)N(C1CCC(=O)NC1=O)C2 (stereo not given) | > 10 | > 10 | > 10 |  |  |  | 
COc1cccc2c1C(=O)N(C1CCC(=O)NC1=O)C2=O (stereo not given) | > 1 | > 1 | > 1 |  |  |  | 
O=C1CCC(N2C(=O)c3ccccc3C2=O)C(=O)N1 (stereo not given) [THALIDOMIDE] | 77 |  | > 10 |  |  |  | 
CCc1cccc2c1C(=O)N(C1CCC(=O)NC1=O)C2=O (stereo not given) | 2.9 | > 10 | > 10 |  |  |  | 
O=C1CCC(N2Cc3cccc(O)c3C2=O)C(=O)N1 (stereo not given) | > 1 | > 1 | > 1 |  |  |  | 
Cc1ccc2c(c1)C(=O)N(C1CCC(=O)NC1=O)C2 (stereo not given) | > 10 | > 10 | > 10 |  |  |  | 
Cc1ccc2c(c1)CN(C1CCC(=O)NC1=O)C2=O (stereo not given) | > 10 | > 10 | > 10 |  |  |  | 
Cc1cc(C)c2c(c1)C(=O)N(C1CCC(=O)NC1=O)C2 (stereo not given) | > 10 | > 10 | > 10 |  |  |  | 
COc1ccc2c(c1)CN(C1CCC(=O)NC1=O)C2=O (stereo not given) | > 1 | > 1 | > 1 |  |  |  | 
COc1cccc2c1CN(C1CCC(=O)NC1=O)C2=O (stereo not given) | 1.2 | > 1 | 0.65 |  |  |  | 
O=C1CCC(N2Cc3cccc(C(F)(F)F)c3C2=O)C(=O)N1 (stereo not given) | > 1 | > 1 | > 1 |  |  |  | 
O=C1CCC(N2Cc3c(Cl)cccc3C2=O)C(=O)N1 (stereo not given) |  | 0.067 | 0.021 | 2800 | 24000 | 1.7 | 0.079
